The text below walks through data of PubChem BioAssay.

The source made the active and inactive calls.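 How the source made its calls, unless noted: active means viability at or below 10% of carrier control in both of two separate runs; inconclusive means viability at or below 10% in only one of the two runs; inactive means the rest.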

Assay [1] can be described thus: reducers of endogenous Her2 protein level, primary screen, SKBR3 breast tumor cells, AlphaScreen, ATP viability (AID 461;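 active means Her2 level under about 52% in both replicate screens, with viability over 70% of control, limit read from the data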;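 on Her2 level: lower value means less Her2 protein in the cells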;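 on viability: percent of carrier control wells set as 100% viability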). Particulars: 18-24 h, measured here: SKBR3 viability, ATP luminescence, at 10 µM. On the technique in general: In Alpha technology, singlet oxygen from a donor bead excites a nearby acceptor bead.
Assay [2] addresses Receptor tyrosine-protein kinase erbB-2 (Homo sapiens) (UniProt P04626). The description is as above. The following applies: 18-24 h, at 10 µM, stronger effect = lower value.
Assay [3] in a line: SK-BR-3 cell growth inhibitors, pilot screen, 24 h, human (AID 572).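 Further: compound exposure lasted between 18 and 24 h rather than exactly 24 h; 100% = carrier-treated control wells.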 The following applies: SK-BR-3 viability, CellTiter-Glo luminescence, at 10 µM, stronger effect = lower value. Background: ATP-based viability assays read luminescence as a measure of living cells.
Assay [4] can be described thus: HUVEC growth inhibition – cell-based, human, primary screen (AID 575;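 active means viability at or below 30% in both replicate assays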;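 further: 100% = median of untreated cell wells with 0.1% DMSO on each plate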). The following applies: HUVEC proliferation, CellTiter-Glo luminescence, 72 h; at 10 µM; stronger effect = lower value. In short, it runs like this:
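material = primary HUVEC, no more than 12 passages | input = 1250 cells per well | controls = vehicle and MePR control wells | measured by = CTG luminescence | times = 72 h compound incubation | format = collagen-coated 384-well format | read-out = % viability vs DMSO wells | doses = single 10 µM dose, 0.1% DMSO, from 5x medium stock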

Assay [5] in a line: growth inhibitors of H69AR lung tumor, primary screen, human, duplicate replicates (AID 580;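 active means viability at or under a set limit in both replicates, limit being median viability minus 3 SD, cut at about 48% in these data, passing the limit was not always enough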;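 further: 100% = mean luminescence of untreated wells and 0% = no signal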). The following applies: H69AR lung tumor cells viability, ATP luminescence, 72 h; at 10 µM; stronger effect = lower value.
Assay [6] is described as follows: reversal of MRP1-mediated doxorubicin resistance, pilot screen, H69AR cells, doxorubicin co-treatment (AID 601;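 active means viability loss from added drug above about 55%, and viability with drug at most 40%, in both replicates, limit read from the data, passing the limit was not always enough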). Particulars: CellTiter-Glo, 72 h, at 10 µM; for differential viability (reversal): stronger effect = higher value.
The nature of assay [7]: 384-well plate pilot, post-Golgi transport modulator project, inhibition of yeast transport mutant growth (AID 636; in the data active means inhibition above about 31%). The following applies: absorbance 615 nm, about 18 h, stronger effect = higher value.
Assay [8] in a line: growth suppression of yeast trafficking mutant, preliminary HTS, modulators of trafficking downstream of Golgi apparatus project, 1536-format plate, OD 615 nm (AID 637; in the data active means inhibition above about 30%). The following applies: yeast transport mutant growth, absorbance 615 nm, 18 h; stronger effect = higher value.
Where [9] appears, read: H69AR cells + 2 uM doxorubicin, measured here: viability with 2 uM doxorubicin, stronger effect = lower value.
[10] abbreviates: H69AR cells, compound alone cytotoxicity.

Sequence of Receptor tyrosine-protein kinase erbB-2 (Homo sapiens) (P04626 whole entry, looked up): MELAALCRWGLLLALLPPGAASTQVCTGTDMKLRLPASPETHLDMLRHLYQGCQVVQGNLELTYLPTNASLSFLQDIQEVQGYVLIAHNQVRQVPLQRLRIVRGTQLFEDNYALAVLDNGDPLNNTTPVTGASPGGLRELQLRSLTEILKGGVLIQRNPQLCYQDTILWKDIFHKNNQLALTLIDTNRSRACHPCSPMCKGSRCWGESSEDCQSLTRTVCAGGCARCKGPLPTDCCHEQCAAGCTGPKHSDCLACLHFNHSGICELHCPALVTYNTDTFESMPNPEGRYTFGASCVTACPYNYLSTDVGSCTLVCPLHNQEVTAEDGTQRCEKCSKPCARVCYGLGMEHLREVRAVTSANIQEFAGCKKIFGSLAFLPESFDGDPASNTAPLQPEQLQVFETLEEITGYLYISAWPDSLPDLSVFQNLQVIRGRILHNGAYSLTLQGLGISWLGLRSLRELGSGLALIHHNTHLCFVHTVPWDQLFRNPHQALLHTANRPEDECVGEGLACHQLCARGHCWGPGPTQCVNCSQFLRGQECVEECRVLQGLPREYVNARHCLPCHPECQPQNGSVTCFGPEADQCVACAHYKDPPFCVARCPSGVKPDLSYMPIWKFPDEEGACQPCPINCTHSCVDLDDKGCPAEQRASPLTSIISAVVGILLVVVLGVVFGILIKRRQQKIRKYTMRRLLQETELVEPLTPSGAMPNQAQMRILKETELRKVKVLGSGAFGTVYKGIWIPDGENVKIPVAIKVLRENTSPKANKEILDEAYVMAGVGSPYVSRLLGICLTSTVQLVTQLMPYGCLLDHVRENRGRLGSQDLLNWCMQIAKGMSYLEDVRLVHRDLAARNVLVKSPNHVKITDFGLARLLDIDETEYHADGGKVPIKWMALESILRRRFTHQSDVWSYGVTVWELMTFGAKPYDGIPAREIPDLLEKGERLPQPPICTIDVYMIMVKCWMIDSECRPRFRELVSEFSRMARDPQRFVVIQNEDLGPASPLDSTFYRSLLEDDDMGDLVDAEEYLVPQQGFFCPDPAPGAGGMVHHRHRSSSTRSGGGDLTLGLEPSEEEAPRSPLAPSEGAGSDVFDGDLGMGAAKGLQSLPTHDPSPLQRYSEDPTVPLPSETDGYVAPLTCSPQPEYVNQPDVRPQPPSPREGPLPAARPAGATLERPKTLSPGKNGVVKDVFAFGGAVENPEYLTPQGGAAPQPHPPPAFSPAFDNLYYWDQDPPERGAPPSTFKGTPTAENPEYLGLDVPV

In the case of `Cc1ccc(C)c(NC(=O)CC(NCCCN2CCOCC2)C(=O)O)c1` (stereo not given), the viability is 94% in assay [1]; 94% (inactive) in assay [3]; 106% (inactive) in assay [4]; 88.3% (inactive) in assay [5]; 96.8% in assay [6] (setting [9]); 88.3% in assay [6] (setting [10]). In addition, in assay [2], the Her2 level was 93.5% (inactive). Also, the differential viability (reversal) in assay [6] (H69AR cells + 2 uM doxorubicin) is -8.47% (inactive). In addition, the inhibition was -0.78% (inactive) in assay [7] and 9.51% (inactive) in assay [8].

Regarding `Cc1cc(C)c2c(n1)nn1c(C3CC3)cc(C(F)(F)F)nc21`, the viability in assay [1] was 106%; in assay [3] it was 106% (inactive); in assay [4], 90.7% (inactive); in assay [5], 92.4% (inactive); in assay [6] (setting [9]) it was 96.4%; in assay [6] (setting [10]), 92.4%. For the same molecule, the Her2 level in assay [2] was 89% (inactive). The differential viability (reversal) in assay [6] (H69AR cells + 2 uM doxorubicin) is -4.02% (inactive). Besides, the inhibition was -5.41% (inactive) in assay [7] and 2.54% (inactive) in assay [8].

For `N#CC1=C(SCC(=O)c2cc3ccccc3oc2=O)NC(=O)C(C#N)C12CCCC2` (stereo not given), the viability is 92% in assay [1]; 92% (inactive) in assay [3]; 72.1% (inactive) in assay [4]; 86.5% (inactive) in assay [5]; 80.1% in assay [6] (setting [9]); 86.5% in assay [6] (setting [10]). Moreover, the Her2 level in assay [2] was 76% (inactive). Also, the differential viability (reversal) in assay [6] (H69AR cells + 2 uM doxorubicin) is 6.35% (inactive). Further, the inhibition is -3.2% (inactive) in assay [7] and 0.32% (inactive) in assay [8].

For the molecule `c1ccc2c(c1)CNC1(CCCCC1)C2`, the viability is 103% in assay [1]; 103% (inactive) in assay [3]; 103% (inactive) in assay [4]; 102% (inactive) in assay [5]; 88.6% in assay [6] (setting [9]); 102% in assay [6] (setting [10]). In assay [2], the Her2 level is 94.5% (inactive). Besides, the differential viability (reversal) in assay [6] (H69AR cells + 2 uM doxorubicin) is 12.9% (inactive). Moreover, the inhibition in assay [7] is -8.63% (inactive); in assay [8], 1.27% (inactive).

Consider `N#Cc1c(NC(NC(=O)c2ccco2)C(=O)c2ccccc2)sc2c1CCCC2` (stereo not given), for which the viability was 86.5% in assay [1]; 86.5% (inactive) in assay [3]; 70.7% (inactive) in assay [4]; 86.4% (inactive) in assay [5]; 92.8% in assay [6] (setting [9]); 86.4% in assay [6] (setting [10]). Also, the Her2 level in assay [2] was 73.5% (inactive). Besides, in assay [6] (H69AR cells + 2 uM doxorubicin), the differential viability (reversal) was -6.42% (inactive). The results for the inhibition in assay [7] and in assay [8] were 80.4% (active) and 18% (inactive), respectively.

For `O=C(CSc1nnnn1-c1ccc(Cl)cc1)NC(=O)Nc1ccc2c(c1)OCCO2`, the viability in assay [1] was 104%; in assay [3] it was 104% (inactive); in assay [4] it was 66.9% (inactive); in assay [5], 75.5% (inactive); in assay [6] (setting [9]) it was 74.8%; in assay [6] (setting [10]), 75.5%. The Her2 level in assay [2] was 101% (inactive). In addition, the differential viability (reversal) in assay [6] (H69AR cells + 2 uM doxorubicin) is 0.67% (inactive). Moreover, the inhibition in assay [7] was -6% (inactive); in assay [8], 3.02% (inactive).

With `CCOC(=O)/N=C(/NC(=O)Nc1ccc(C(=O)OCC)cc1)OC`, the viability is 99.5% in assay [1]; 99.5% (inactive) in assay [3]; 83.7% (inactive) in assay [4]; 96.5% (inactive) in assay [5]; 81.8% in assay [6] (setting [9]); 96.5% in assay [6] (setting [10]). In addition, in assay [2], the Her2 level is 75.5% (inactive). Besides, the differential viability (reversal) in assay [6] (H69AR cells + 2 uM doxorubicin) is 14.8% (inactive). Also, the inhibition in assay [7] is -5.54% (inactive); in assay [8], 5.4% (inactive).

Consider `CC(C)CSc1nc2ccccc2n1CC(N)=O`, for which the viability in assay [1] was 89.5%; in assay [3] it was 89.5% (inactive); in assay [4] it was 87.6% (inactive); in assay [5] it was 93.4% (inactive); in assay [6] (setting [9]), 93.2%; in assay [6] (setting [10]) it was 93.4%. In addition, the Her2 level in assay [2] is 96% (inactive). In addition, the differential viability (reversal) in assay [6] (H69AR cells + 2 uM doxorubicin) is 0.185% (inactive). For the same molecule, the values for the inhibition in assay [7] and in assay [8] were -0.38% (inactive) and 0.67% (inactive), respectively.

Take `COc1ccc(-c2cc3nc4n(c(=O)c3s2)CCC4)cc1`: the viability is 129% in assay [1]; 129% (inactive) in assay [3]; 103% (inactive) in assay [4]; 84.1% (inactive) in assay [5]; 88.9% in assay [6] (setting [9]); 84.1% in assay [6] (setting [10]). The Her2 level in assay [2] is 101% (inactive). Moreover, the differential viability (reversal) in assay [6] (H69AR cells + 2 uM doxorubicin) was -4.84% (inactive). Moreover, the values for the inhibition in assay [7] and in assay [8] were -5% (inactive) and 3.44% (inactive), respectively.

Take `C/C(N)=C(/C#N)C(=O)COC(=O)COc1ccc(Cl)cc1`: the viability in assay [1] is 93%; in assay [3] it was 93% (inactive); in assay [4], 98% (inactive); in assay [5] it was 91.9% (inactive); in assay [6] (setting [9]), 97.7%; in assay [6] (setting [10]), 91.9%. Also, in assay [2], the Her2 level was 100% (inactive). The differential viability (reversal) in assay [6] (H69AR cells + 2 uM doxorubicin) was -5.87% (inactive). Besides, the inhibition in assay [7] was -7.07% (inactive); in assay [8], -5.08% (inactive).

In the case of `CCN(Cc1nc2cc(OC)c(OC)cc2c(=O)[nH]1)C(=O)c1ccc(S(=O)(=O)N(C)C)cc1`, the viability is 113% in assay [1]; 113% (inactive) in assay [3]; 88.2% (inactive) in assay [4]; 109% (inactive) in assay [5]; 98.5% in assay [6] (setting [9]); 109% in assay [6] (setting [10]). Also, in assay [2], the Her2 level is 106% (inactive). Further, in assay [6] (H69AR cells + 2 uM doxorubicin), the differential viability (reversal) is 10.3% (inactive). The inhibition in assay [7] is -3.07% (inactive); in assay [8] it was 3.44% (inactive).

As for `CCOc1ccc2nc(SCc3ccc(C(=O)OC)o3)[nH]c2c1`, the viability in assay [1] was 77%; in assay [3] it was 77% (inactive); in assay [4], 89.5% (inactive); in assay [5] it was 109% (inactive); in assay [6] (setting [9]), 96.4%; in assay [6] (setting [10]), 109%. Moreover, the Her2 level in assay [2] is 87.5% (inactive). The differential viability (reversal) in assay [6] (H69AR cells + 2 uM doxorubicin) is 12.7% (inactive). The figures for the inhibition in assay [7] and in assay [8] were -0.4% (inactive) and -2.42% (inactive), respectively.

In the case of `Cn1c(=N)c(S(=O)(=O)c2ccc(Cl)cc2)cc2c(=O)n3ccccc3nc21`, the viability in assay [1] is 110%; in assay [3] it was 110% (inactive); in assay [4] it was 85.4% (inactive); in assay [5], 83.1% (inactive); in assay [6] (setting [9]), 86.7%; in assay [6] (setting [10]), 83.1%. For the same molecule, the Her2 level in assay [2] is 106% (inactive). Besides, the differential viability (reversal) in assay [6] (H69AR cells + 2 uM doxorubicin) is -3.57% (inactive). The values for the inhibition in assay [7] and in assay [8] were -1.95% (inactive) and -1.67% (inactive), respectively.

For `CCCCn1c(CN2CCN(c3cccc(Cl)c3)CC2)nc2c1c(=O)n(C)c(=O)n2C`, the viability is 111% in assay [1]; 111% (inactive) in assay [3]; 66.9% (inactive) in assay [4]; 74.7% (inactive) in assay [5]; 24.5% in assay [6] (setting [9]); 74.7% in assay [6] (setting [10]). Moreover, in assay [2], the Her2 level was 75% (inactive). In addition, in assay [6] (H69AR cells + 2 uM doxorubicin), the differential viability (reversal) is 50.2% (inactive). In addition, the figures for the inhibition in assay [7] and in assay [8] were -4.74% (inactive) and 6.07% (inactive), respectively.

What is called viability is a read-out of living cells in per cent, often relative to untreated cells. The inhibition is the change of the read-out against control, counted positive when it falls.
